MrgX1 antagonist: antagonists of human MrgX1 receptor | Q96LB2 | MRGX1-HEK293 calcium flux, Fluo-4, BAM8-22 antagonism; stronger effect = lower value | B-score at 10 µM | 310,000 compounds, 1.3% hits;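 active means calcium-response B-score plate-corrected more than 3 library SD below zero, starting fluorescence within 5 deviations, no agonist response on first addition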;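 further: peak minus trough fluorescence over baseline after final BAM8-22 challenge near maximal dose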
Target sequence (Q96LB2 whole entry, looked up): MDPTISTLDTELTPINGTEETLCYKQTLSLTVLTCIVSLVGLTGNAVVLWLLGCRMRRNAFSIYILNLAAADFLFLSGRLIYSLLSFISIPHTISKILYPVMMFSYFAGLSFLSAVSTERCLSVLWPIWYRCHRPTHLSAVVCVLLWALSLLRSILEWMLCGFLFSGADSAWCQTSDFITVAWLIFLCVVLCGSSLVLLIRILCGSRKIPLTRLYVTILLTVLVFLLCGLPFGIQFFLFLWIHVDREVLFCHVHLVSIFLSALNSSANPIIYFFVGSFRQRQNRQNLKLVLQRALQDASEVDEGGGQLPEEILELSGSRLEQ
MrgX1 PAM: allosterically activates human MrgX1 receptor signaling. Q96LB2. MrgX1-HEK293, Fluo-4 calcium flux, FDSS; stronger effect = higher value. 310,000 compounds, 0.63% hits. B-score at 10 µM;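 active means plate-corrected calcium response at least 3 library SD above typical, normal starting fluorescence, not activating the receptor alone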;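 further: compound read alongside a low EC10 to EC30 dose of BAM8-22 agonist; peak minus trough fluorescence over baseline measured at the second addition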
RGS4 act: potentiators or activators of RGS4. HEK293 M3R/inducible RGS4, carbachol calcium flux Fluo4; stronger effect = lower value. B-score at 10 µM. 310,000 compounds, 0.92% hits;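 active means B-score of the integrated calcium signal more than 4 SD below the library mean, with starting fluorescence not abnormally high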;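 further: negative B-score means reduced calcium response which marks RGS4 activation or potentiation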
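System: HEK293 FlpIn-TREx cells, stable M3R, doxycycline-inducible RGS4. Timing: overnight RGS4 induction, 30 min dye load 37 °C, 20 min compound RT. Also added: carbachol, ECmax concentration. Measured by: Fluo4 fluorescence kinetic imaging of calcium. Evaluation: integrated calcium ratio converted to B score.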
MrgX1 ag: agonists of human MrgX1 receptor; MrgX1-HEK293 cells, Fluo-4 calcium fluorescence, agonist mode; stronger effect = higher value; Q96LB2; AID 588627; B-score at 10 µM; 310,000 compounds, 0.44% hits;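 active means calcium response B-score plate-corrected fluorescence ratio at least 3 library SD, with starting fluorescence B-score inside 5 SD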
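Material: MrgX1-expressing HEK293 cells; input: 15,000 cells per well; doses: test compound given as first of three sequential additions; schedule: overnight plating before 1 h dye loading; technique: Fluo-4 NW calcium-flux fluorescence, kinetic read; evaluation: baseline-normalised fluorescence change ratio, B-scored; control set: plate-wise positive and negative controls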
RGS4 block: inhibitors of human RGS4; P49798; HEK293 M3R/RGS4 inducible, Fluo-4 calcium flux; stronger effect = higher value; triggered by carbachol at its EC20; B-score at 10 µM; 310,000 compounds, 0.45% hits;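 active means B-score, a plate-corrected calcium signal, over three deviations above library mean, with baseline fluorescence within five deviations of library mean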;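 further: RGS4 expression induced by doxycycline in cells with stable M3 receptor; B-score is computed from the integrated fluorescence ratio over baseline after carbachol; higher B-score means a larger calcium signal and so more RGS4 inhibition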
Target sequence (P49798 whole entry, looked up): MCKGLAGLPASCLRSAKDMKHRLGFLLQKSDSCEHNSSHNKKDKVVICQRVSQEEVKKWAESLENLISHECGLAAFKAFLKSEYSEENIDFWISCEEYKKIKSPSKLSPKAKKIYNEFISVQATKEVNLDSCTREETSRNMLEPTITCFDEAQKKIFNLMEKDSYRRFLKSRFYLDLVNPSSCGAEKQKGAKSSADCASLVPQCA
RGS4 inh valid: validation of RGS4 inhibitors. calcium response, % at 10 µM. 1,700 compounds, 65% hits. HEK293 M3R/RGS4, carbachol calcium Fluo-4 fluorescence; carbachol added at its EC20; 0 = buffer wells, 100 = carbachol control. shares compounds with RGS4 block;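 active means duplicate-averaged calcium response above the buffer-only control mean plus 5 SD of those controls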;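 further: integrated fluorescence ratio F max minus min over baseline F0; higher response in RGS4-induced cells means RGS4 inhibition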
M3R Ca ctr: counter-screen for RGS4 inhibitors: effect in non-induced cells | HEK293 M3R non-induced, carbachol calcium Fluo-4; submaximal (EC20) carbachol stimulus; buffer wells 0%, carbachol control wells 100% | activity (percent), % at 10 µM | shares compounds with RGS4 block | 1,900 compounds, 20% hits; call rule not given here;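 further: RGS4 induction absent so cells express M3R without RGS4; higher means more calcium signal and flags a non-specific hit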
M3R basal Ca ctr: second counter-screen for RGS4 inhibitors: non-induced cells without carbachol. shares compounds with RGS4 block. HEK293 M3R/RGS4 non-induced, Fluo-4 calcium, no carbachol; normalised: buffer wells 0%, carbachol wells 100%. calcium response (agonist-mode artifact), % at 10 µM. 1,900 compounds, 22% hits;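 active means duplicate-averaged calcium rise in uninduced cells above buffer wells' mean plus 5 SD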
* hit, by the source's call; i = inactive; . = not tested or not shown. A selection: hits, their analogues and other compounds. The true share with any hit is near 3.5%.

SMILES | MrgX1 antagonist | MrgX1 PAM | RGS4 act | MrgX1 ag | RGS4 block | RGS4 inh valid | M3R Ca ctr | M3R basal Ca ctr
O=C(Nc1ccccc1N1CCOCC1)c1cc2ccccc2o1 | i | i | i | i | i | . | . | .
Cc1cccc2c1N(CCCOc1ccc(C(C)(C)C)cc1)C(=O)C2=O | i | i | i | i | i | . | . | .
O=C(CSc1nnc(-c2ccccn2)o1)Nc1ccccc1F | i | i | i | i | i | . | . | .
CC(=O)N1c2ccccc2NC2=C(C(=O)CC(C)(C)C2)C1c1cccn1C (stereo not drawn) | i | i | i | i | i | . | . | .
Cc1cc(-n2c(C)cc(C(=O)COc3ccccc3[N+](=O)[O-])c2C)no1 | i | i | i | i | 5.1* | i | i | i
COc1cc2c(cc1OC)-c1cc(Nc3ccccc3)nc(=O)n1CC2 | i | i | i | i | i | . | i | 93%*
Cc1cccc(-n2ncc3c(NCc4ccc5c(c4)OCO5)ncnc32)c1 | i | i | i | i | i | . | . | .
CCN(CC)Cc1cc(NC2=NS(=O)(=O)c3ccccc32)ccc1OC(=O)c1ccccc1 | i | i | i | i | i | . | . | .
Cc1cccc(/C(N)=N/OC(=O)c2ccc(Br)o2)c1 | i | i | i | i | 5.2* | i | i | i
O=C(O)COc1ccc(/C=C/C(=O)c2ccc3ccccc3c2)cc1 | i | i | i | i | 4.8* | i | i | i
Nn1c(Nc2ccccc2)nc2sc3c(c2c1=O)CCC3 | . | . | i | . | 4.8* | 14%* | i | i
C=CCOc1ccc2c(c1)C(=NO)c1cc(OCC=C)ccc1-2 | i | i | i | i | 5.6* | 9.5%* | i | i
O=C(O)CCc1[nH]c2ccccc2c1Sc1ccccc1 | i | i | i | i | i | . | . | .
O=C1Nc2ccc(Br)cc2C1Cc1ccccc1F (stereo not drawn) | i | i | i | i | 5.8* | 13%* | i | i
CCOCCCNC(=O)CN1C(=O)COc2ccc(S(=O)(=O)N3CCCCCC3)cc21 | i | i | i | i | i | i | i | i
CCN(C#N)c1nc(NC(C)C)nc(NC(C)(C)C)n1 | i | i | i | i | 5.1* | 7.0%* | i | i
O=C(NCc1nc(-c2ccc(C(F)(F)F)cc2)no1)Nc1cc(Cl)cc(Cl)c1 | i | i | i | i | i | . | . | .
Cn1c(=O)[nH]c(=O)c2c1nc(N1CCCCCC1)n2CCOc1ccccc1 | i | i | i | i | i | . | . | .
CCOC(=O)CCc1c(C)nc2cc(-c3ccccc3OC)[nH]n2c1=O | i | i | i | i | i | . | . | .
CCOC(=O)[C@@H]1[C@H]2COc3ccccc3[C@@H]2N2C(=O)N(c3cccc(Cl)c3)C(=O)[C@]12C | i | i | i | i | i | i | i | i
O=C(Oc1cc(Cl)ccc1Cl)c1ccc(N2CCOCC2)c([N+](=O)[O-])c1 | i | i | i | i | i | . | . | .
CNC(=O)c1[nH]cnc1C(=O)Nc1ccccn1 | i | i | i | i | i | i | i | i
COC(=O)[C@H](Cc1ccccc1)NC(=O)NCc1ccc(C)cc1 | i | i | i | i | i | . | . | .
Cc1cc(-c2csc(Nc3ccccn3)n2)ccc1F | i | i | i | i | 5.4* | 16%* | i | i
S=c1[nH]nc(-c2ccncc2)n1/N=C/c1cn(-c2ccccc2)nc1-c1ccccc1 | i | i | i | i | 7.8* | 12%* | 41%* | i
SMILES | MrgX1 antagonist | MrgX1 PAM | RGS4 act | MrgX1 ag | RGS4 block | RGS4 inh valid | M3R Ca ctr | M3R basal Ca ctr
O=C(/C=C/c1cccc([N+](=O)[O-])c1)Nc1ccc(NC(=O)c2cccs2)cc1 | i | i | i | i | i | . | . | .
Cn1c(CCNC(=O)c2ccco2)nc2cc(NS(=O)(=O)c3ccccc3)ccc21 | i | i | i | i | i | . | . | .
COc1ccc(Cl)cc1NC(=O)C(C)OC(=O)c1ccc(NS(=O)(=O)c2ccc3[nH]c(=O)[nH]c3c2)cc1 (stereo not drawn) | i | i | i | i | 11* | 46%* | i | i
CN(C)CCC(Oc1ccccc1OCc1ccccc1)c1ccccc1 (stereo not drawn) | i | i | i | i | i | . | . | .
O=C(c1cccc(F)c1)N1CCN(C(=O)C(c2ccccc2)c2ccccc2)CC1 | i | i | i | i | i | . | . | .
COc1cc(/C=C2\C(=N)N3N=C(S(C)(=O)=O)SC3=NC2=O)ccc1OCCOc1ccccc1C | i | i | i | i | i | . | . | .
O=c1c(Cl)c(Cl)cnn1Cc1nnc(-c2ccccc2Br)o1 | . | . | i | . | 72* | 142%* | 42%* | i
OC(CN1CCOCC1)Cn1c2ccccc2c2ccccc21 (stereo not drawn) | i | i | i | i | i | . | . | .
CC1(c2ccccc2)NC(=O)N(CC(=O)Nc2ccccc2C(=O)N2CCCCC2)C1=O (stereo not drawn) | i | i | i | i | i | . | . | .
COC(=O)N1c2ccccc2C=Cc2ccccc21 | i | i | i | i | i | . | . | .
CN(C)C1=NCCN1CCc1ccccc1 | i | i | . | i | . | . | . | .
COc1cc2nc(N(CCN(C)C)C(=O)c3ccc4ccccc4c3)sc2cc1OC | i | i | i | i | i | . | . | .
Cc1ccc(CN2CCN(/N=C/c3ccc(N(C)C)cc3)CC2)cc1 | i | i | i | i | 8.8* | i | i | i
COc1ccc(Cl)cc1NC(=O)c1cc(-c2ccccc2O)n[nH]1 | i | i | i | i | 5.5* | 5.0%* | i | i
CCCCCc1ccc(OCCC[n+]2ccccc2)c(CCCCC)c1 | i | i | i | i | i | . | . | .
Cc1cc(C)nc(N/N=C/c2cn[nH]c2-c2ccc(F)cc2)n1 | i | i | i | i | i | . | . | .
